≈ marks a conversion by molar mass, not a printed value. Calls of active or inactive are those of the source. The calls are words filed in the database; no cut-off is given here.
Tests used:
Aspergillus fumigatus [1] = assay: Antimicrobial activity against Aspergillus fumigatus NCIM 902 after 72 hrs by serial dilution method; assay type: functional; settings: NCIM 902, 72 h
Summary of the method: (§1)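 MIC by broth dilution in Sabouraud's dextrose broth, only for fungi sensitive in disc diffusion. Two-fold serial dilutions of compounds are made in 1 ml broth per tube, range 3.9 to 1000. Inoculated tubes are incubated at 27 °C for 72 h.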

Penicillium chrysogenum [2] = assay: Antimicrobial activity against Penicillium chrysogenum NCIM 707 at 1000 ug/disk after 72 hrs by disk diffusion method; assay type: functional; settings: for zone of inhibition at 1000 µg/disc: NCIM 707, 72 h, read-out: DIZ
Summary of the method: (§2)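 Disc diffusion on Sabouraud's dextrose agar. 100 µl of fungal suspension at 10⁶ CFU/ml is spread on the plate. Discs carry test compounds at two loadings in DMSO; DMSO alone is the negative control. Clotrimazole disc is the positive reference. Plates are incubated at 27 °C for 72 h, and the zone of inhibition diameter is measured.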

Trichoderma viride = assay: Antimicrobial activity against Trichoderma viride NCIM 1195 at 500 ug/disk after 72 hrs by disk diffusion method; assay type: functional; settings: NCIM 1195, 72 h, read-out: DIZ
Summary of the method: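 Fungal disc diffusion. 100 µl of suspension at 10⁶ CFU/ml was spread on Sabouraud's dextrose agar. Discs carrying test compound in DMSO were applied, with a DMSO-only disc as negative control. Plates were incubated at 27 °C for 72 h, and the zone of inhibition diameter was measured.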

Aspergillus niger [3] = assay: Antimicrobial activity against Aspergillus niger NCIM 1196 at 1000 ug/disk after 72 hrs by disk diffusion method
Aspergillus niger [4] = assay: Antimicrobial activity against Aspergillus niger NCIM 1196 at 500 ug/disk after 72 hrs by disk diffusion method
Aspergillus parasiticus = assay: Antimicrobial activity against Aspergillus parasiticus NCIM 904 at 500 ug/disk after 72 hrs by disk diffusion method; assay type: functional; settings: NCIM 904, 72 h, read-out: DIZ; summary of the method: as §2
Lipomyces lipofer [5] = assay: Antimicrobial activity against Lipomyces lipofer NCIM 3252 at 500 ug/disk after 72 hrs by disk diffusion method; assay type: functional; summary of the method: as §2
Escherichia coli = assay: Antimicrobial activity against Escherichia coli NCIM 2065 at 500 ug/disk after 24 hrs by disk diffusion method; assay type: functional; settings: for zone of inhibition at 500 µg/disc: NCIM 2065, 24 h, read-out: DIZ
Summary of the method: (§3)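 Disc diffusion on Mueller–Hinton agar. 100 µl of bacterial suspension at 10⁸ CFU/ml is spread on the plate. Discs carry test compounds at two loadings, dissolved in DMSO; DMSO alone serves as negative control. Ofloxacin disc is the positive reference. Plates are incubated at 37 °C for 24 h, and the inhibition zone diameter is measured.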

Aspergillus fumigatus [6] = assay: Antimicrobial activity against Aspergillus fumigatus NCIM 902 at 1000 ug/disk after 72 hrs by disk diffusion method; assay type: functional; settings: NCIM 902, 72 h, read-out: DIZ; summary of the method: as §2
Bacillus cereus = assay: Antimicrobial activity against Bacillus cereus NCIM 2155 after 24 hrs by serial dilution method; assay type: functional; settings: NCIM 2155, 24 h
Summary of the method: (§4)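 Broth dilution MIC in nutrient broth, run only for organisms found sensitive in disc diffusion. Compounds are two-fold serially diluted in 1 ml sterile broth per tube, spanning 3.9 to 1000. Inoculated tubes are incubated at 37 °C for 24 h.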

Salmonella typhimurium = assay: Antimicrobial activity against Salmonella Typhimurium NCIM 2501 after 24 hrs by serial dilution method; assay type: functional, Salmonella enterica subsp. enterica serovar Typhimurium; settings: Salmonella enterica, NCIM 2501, 24 h
Bacillus subtilis = assay: Antimicrobial activity against Bacillus subtilis NCIM 2063 after 24 hrs by serial dilution method; assay type: functional; settings: NCIM 2063, 24 h; summary of the method: as §4
Aliivibrio fischeri = assay: Antimicrobial activity against Vibrio fischeri NCIM 2154 at 1000 ug/disk after 24 hrs by disk diffusion method; assay type: functional; settings: for zone of inhibition at 1000 µg/disc: NCIM 2154, 24 h, read-out: DIZ
Summary of the method: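 Disc diffusion. 100 µl of bacterial suspension at 10⁸ CFU/ml was spread on Mueller–Hinton agar. Discs loaded with test compound dissolved in DMSO were placed on the lawn, with a DMSO-only disc as negative control. Plates were incubated at 37 °C for 24 h, and the inhibition zone diameter was measured.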

Klebsiella aerogenes [7] = assay: Antimicrobial activity against Klebsiella aerogenes NCIM 2239 at 1000 ug/disk after 24 hrs by disk diffusion method; assay type: functional; settings: for zone of inhibition at 1000 µg/disc: NCIM 2239, 24 h, read-out: DIZ; summary of the method: as §3
Klebsiella aerogenes [8] = assay: Antimicrobial activity against Klebsiella aerogenes NCIM 2239 after 24 hrs by serial dilution method; assay type: functional; settings: NCIM 2239, 24 h; summary of the method: as §4
[9] = system: Rhodococcus corynebacterioides; assay: Antimicrobial activity against Corynebacterium rubrum NCIM 2252 after 24 hrs by serial dilution method; assay type: functional; settings: Rhodococcoides corynebacterioides, NCIM 2252, 24 h; summary of the method: as §4
Lipomyces lipofer [10] = assay: Antimicrobial activity against Lipomyces lipofer NCIM 3252 after 72 hrs by serial dilution method; assay type: functional; settings: NCIM 3252, 72 h; summary of the method: as §1
Penicillium chrysogenum [11] = assay: Antimicrobial activity against Penicillium chrysogenum NCIM 707 after 72 hrs by serial dilution method; assay type: functional; settings: NCIM 707, 72 h; summary of the method: as §1
Aspergillus niger [12] = assay: Antimicrobial activity against Aspergillus niger NCIM 902 after 72 hrs by serial dilution method; assay type: functional; settings: NCIM 1196, 72 h, in the assay text read “NCIM 1196” for “NCIM 902”; summary of the method: as §1
Aspergillus niger [13] = assay: Antimicrobial activity against Aspergillus niger NCIM 902 at 1000 ug/disk after 72 hrs by disk diffusion method; assay type: functional; settings: NCIM 1196, 72 h, in the assay text read “NCIM 1196” for “NCIM 902”, read-out: DIZ; summary of the method: as §2

SMILES	MIC (Aspergillus fumigatus [1])	MIC (Bacillus cereus)	MIC (Salmonella typhimurium)	MIC (Bacillus subtilis)	MIC (Klebsiella aerogenes [8])	MIC [9]	MIC (Penicillium chrysogenum [11])	diameter of the inhibition zone (DIZ) (Penicillium chrysogenum [2])	zone of inhibition at 500 µg/disc (Trichoderma viride)	diameter of the inhibition zone (DIZ) (Aspergillus niger [3])	diameter of the inhibition zone (DIZ) (Aspergillus niger [4])	zone of inhibition at 500 µg/disc (Aspergillus parasiticus)	diameter of the inhibition zone (DIZ) (Lipomyces lipofer [5])	zone of inhibition at 500 µg/disc (Escherichia coli)	zone of inhibition at 1000 µg/disc (Aspergillus fumigatus [6])	zone of inhibition at 1000 µg/disc (Aliivibrio fischeri)	diameter of the inhibition zone (DIZ) (Klebsiella aerogenes [7])	zone of inhibition at 1000 µg/disc (Penicillium chrysogenum [2])	zone of inhibition at 1000 µg/disc (Klebsiella aerogenes [7])	also measured
O=C1CCCC2=C1C(c1ccccc1O)c1ccc3ccccc3c1N2 (centres undefined)	62.5 µg/mL (≈ 183 µM)	125 µg/mL (≈ 366 µM)		62.5 µg/mL (≈ 183 µM)			125 µg/mL (≈ 366 µM)		9 mm		inactive	9 mm	inactive	8 mm	12 mm		inactive	9 mm		MIC (Aspergillus niger [12]): 125 µg/mL (≈ 366 µM); zone of inhibition at 1000 µg/disc (Aspergillus niger [13]): 9 mm; diameter of the inhibition zone (DIZ) (Aliivibrio fischeri): inactive
O=C1CCCC2=C1C(c1cccc(Cl)c1)c1ccc3ccccc3c1N2 (centres undefined)	31.2 µg/mL (≈ 86.7 µM)			31.2 µg/mL (≈ 86.7 µM)	125 µg/mL (≈ 347 µM)	125 µg/mL (≈ 347 µM)		inactive	8 mm	inactive	inactive	12 mm	inactive	7 mm	12 mm	10 mm			9 mm	

More lines, main results first:

MIC (Aspergillus fumigatus [1])	MIC (Bacillus cereus)	MIC (Salmonella typhimurium)	MIC (Bacillus subtilis)	MIC (Klebsiella aerogenes [8])	MIC [9]	MIC (Penicillium chrysogenum [11])	SMILES	diameter of the inhibition zone (DIZ) (Penicillium chrysogenum [2])	zone of inhibition at 500 µg/disc (Trichoderma viride)	diameter of the inhibition zone (DIZ) (Aspergillus niger [3])	diameter of the inhibition zone (DIZ) (Aspergillus niger [4])	zone of inhibition at 500 µg/disc (Aspergillus parasiticus)	diameter of the inhibition zone (DIZ) (Lipomyces lipofer [5])	zone of inhibition at 500 µg/disc (Escherichia coli)	zone of inhibition at 1000 µg/disc (Aspergillus fumigatus [6])	zone of inhibition at 1000 µg/disc (Aliivibrio fischeri)	diameter of the inhibition zone (DIZ) (Klebsiella aerogenes [7])	zone of inhibition at 1000 µg/disc (Penicillium chrysogenum [2])	zone of inhibition at 1000 µg/disc (Klebsiella aerogenes [7])	also measured
62.5 µg/mL (≈ 177 µM)	31.2 µg/mL (≈ 88.3 µM)	62.5 µg/mL (≈ 177 µM)	31.2 µg/mL (≈ 88.3 µM)				CC1(C)CC(=O)C2=C(C1)Nc1c(ccc3ccccc13)C2c1ccccc1 (centres undefined)	inactive	9 mm	inactive	inactive	7 mm	inactive	7 mm	10 mm	8 mm	inactive			
62.5 µg/mL (≈ 161 µM)	62.5 µg/mL (≈ 161 µM)	62.5 µg/mL (≈ 161 µM)	62.5 µg/mL (≈ 161 µM)	125 µg/mL (≈ 322 µM)	125 µg/mL (≈ 322 µM)	62.5 µg/mL (≈ 161 µM)	CC1(C)CC(=O)C2=C(C1)Nc1c(ccc3ccccc13)C2c1cccc(Cl)c1 (centres undefined)		10 mm	inactive	inactive	11 mm	inactive	7 mm	9 mm	9 mm		10 mm	9 mm	MIC (Lipomyces lipofer [10]): 125 µg/mL (≈ 322 µM)
62.5 µg/mL (≈ 174 µM)			62.5 µg/mL (≈ 174 µM)		125 µg/mL (≈ 347 µM)		O=C1CCCC2=C1C(c1ccccc1Cl)c1ccc3ccccc3c1N2 (centres undefined)	inactive	9 mm	inactive	inactive	8 mm	inactive		9 mm	9 mm	inactive			diameter of the inhibition zone (DIZ) (Escherichia coli): inactive

From ChEMBL document CHEMBL1138564, “Microwave-induced synthesis and anti-microbial activities of 7,10,11,12-tetrahydrobenzo[c]acridin-8(9H)-one derivatives” (2009)
